Experimental data collected from several papers.
Protocols differ between the studies behind these lines.

SMILES | technique | sample | time | pH | temperature | notes | kinetic solubility
Cc1cc(Nc2ccc(C(F)(F)F)cc2)c2ccccc2n1 |  | PBS |  | pH 6.5 |  |  | 83 µM
CC(=O)Nc1cc(Nc2cc(NC3CC3)n3ncc(C#N)c3n2)ccc1N(C)C[C@@H]1CCCN1 | shake flask | PBS | 24 h | pH 7.4 | 22 °C |  | 68 µg/mL
CNC(=O)[C@H](Cc1c[nH]cn1)NC(=O)CN(CCCc1ccccc1)CC(=O)O |  | PBS | 24 h | pH 7.4 |  |  | 170 µM
CCOC(=O)NS(=O)(=O)c1sc(CC(C)C)cc1-c1ccc2c(c1)CN(C)C(=O)C2 |  | aqueous buffer |  | pH 7.4 | 37 °C |  | 61 µM
COC(=O)[C@H](Cc1c[nH]cn1)NC(=O)CN(CC(=O)O)Cc1ccccc1 |  | PBS | 24 h | pH 7.4 |  |  | 154 µM
CCCC#Cc1ccc([C@@H](CO)C(=O)N[C@H](C)c2ccccc2)cc1 |  | PBS |  | pH 7.4 |  |  | 7.4 µM
CC(=O)Nc1cc(Nc2cc(NC3CC3)n3ncc(C#N)c3n2)ccc1N1CCNCC1 | shake flask | PBS | 24 h | pH 7.4 | 22 °C |  | 52 µg/mL
COC(=O)[C@H](Cc1c[nH]cn1)NC(=O)CN(CCCc1ccccc1)CC(=O)O |  | PBS | 24 h | pH 7.4 |  |  | 199 µM
CN[C@@H]1CCN(c2ccc(Nc3cc(NC4CC4)n4ncc(C#N)c4n3)cc2NC(C)=O)C1 | shake flask | PBS | 24 h | pH 7.4 | 22 °C |  | 64 µg/mL
Cc1cc(Nc2ccc(S(F)(F)(F)(F)F)cc2)n2ccnc2n1 |  | simulated gastric fluid |  | pH 2 |  | acidic | > 285 µM
O=C1CCC(N2C(=O)c3cccc(NCCCCNC(=O)c4cccc(C#Cc5cc(NC(=O)Nc6ccnc(Cl)c6)ccn5)c4)c3C2=O)C(=O)N1 (stereo not drawn) |  | PBS | 24 h | pH 7.4 |  |  | < 1.56 µM
CC(=O)Nc1cc(Nc2cc(NC3CC3)n3ncc(C#N)c3n2)ccc1N(C)CC1COC1 | shake flask | PBS | 24 h | pH 7.4 | 22 °C |  | 0.2 µg/mL
COc1ccn2c(Nc3ccccc3F)c(-c3ccncn3)nc2c1 |  | aqueous buffer | 24 h |  |  |  | 163 µM
CC(=O)Nc1cc(Nc2cc(NC3CC3)n3ncc(C#N)c3n2)ccc1N(C)C1COC1 | shake flask | PBS | 24 h | pH 7.4 | 22 °C |  | 0.9 µg/mL
CCn1cc(-c2cc(Cn3ccnc3)cc3c2OCCN([C@H](c2cc(OC)ccn2)C2CC2)C3=O)c(C(F)(F)F)n1 |  | PBS | 1 h | pH 7.4 |  |  | 74 µM
CC[C@H](NC(=O)[C@H](CS(=O)(=O)CC1CC1)N[C@@H](c1ccc(F)cc1)C(F)(F)F)C(=O)C(=O)NC1CC1 |  | PBS |  | pH 7.4 |  |  | 223 µM
CCCCOC(=O)NS(=O)(=O)c1sc(CC(C)C)cc1-c1ccc(OC(F)(F)F)c(Cn2ccnc2)c1 |  | aqueous buffer |  | pH 7.4 | 37 °C |  | 52 µM
O=C(O)CN(CCCc1ccccc1)CC(=O)N[C@@H](Cc1c[nH]cn1)C(=O)NCc1ccccc1 |  | PBS | 24 h | pH 7.4 |  |  | 179 µM
CCOC(=O)NS(=O)(=O)c1sc(CC(C)C)cc1-c1ccc2c(c1)CN(C(=O)OCC)C2 |  | aqueous buffer |  | pH 7.4 | 37 °C |  | 58 µM
CN[C@@H]1CCCN(c2ccc(Nc3cc(NC4CC4)n4ncc(C#N)c4n3)cc2NC(C)=O)C1 | shake flask | PBS | 24 h | pH 7.4 | 22 °C |  | 52 µg/mL
CNC(=O)[C@H](Cc1c[nH]cn1)NC(=O)CN(CCCc1ccccc1)CC(=O)OC |  | PBS | 24 h | pH 7.4 |  |  | 179 µM
